Test results from ChEMBL document CHEMBL4028907, “Semisynthesis and Biological Evaluation of Xanthone Amphiphilics as Selective, Highly Potent Antifungal Agents to Combat Fungal Resistance” (J Med Chem, 2017).
Values after ≈ are worked out from the molar mass of the structure shown. Active and inactive are the calls of the source. The calls are words filed in the database; no cut-off is given here.

Tests used:
Candida albicans [1] = assay: Antifungal activity against Candida albicans ATCC 10231 after 24 hrs by two fold serial dilution method; assay type: functional; conditions: ATCC 10231, 24 h
Method in brief: (§1)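 Candida grown on Sabouraud dextrose agar at 35 °C for 24 h, adjusted to ~5×10^3 CFU/mL. Two-fold dilutions from 100 to 0.78 μg/mL in Sabouraud dextrose broth, incubated at 35 °C for 24 h. MIC is the lowest concentration inhibiting growth by eye and by OD600. CLSI-based with minor modifications.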

Candida albicans [2] = assay: Antifungal activity against drug resistant Candida albicans DF2672R after 24 hrs by two fold serial dilution method; assay type: functional; method in brief: as §1
[3] = Selectivity index, ratio of HC50 for New Zealand white rabbit RBC to MIC for Candida albicans ATCC 10231
Staphylococcus aureus [4] = assay: Antibacterial activity against Staphylococcus aureus DM4001R by two fold serial dilution method; assay type: functional
Method in brief: (§2)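 Broth microdilution (CLSI, minor modifications) in Sabouraud dextrose, Mueller−Hinton or RPMI 1640 broth; two-fold serial dilutions of compound from stock to final 100 to 0.78 μg/mL. MIC taken as lowest concentration giving no visible growth.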

Bacillus cereus = assay: Antibacterial activity against Bacillus cereus ATCC11778 by two fold serial dilution method; assay type: functional; method in brief: as §2
Klebsiella pneumoniae = assay: Antibacterial activity against Klebsiella pneumoniae DM4299 by two fold serial dilution method; assay type: functional; method in brief: as §2
Pseudomonas aeruginosa = assay: Antibacterial activity against Pseudomonas aeruginosa DM23155 by two fold serial dilution method; assay type: functional; method in brief: as §2
Candida albicans [5] = assay: Antifungal activity against Candida albicans DF1976R after 24 hrs by two fold serial dilution method; assay type: functional; method in brief: as §1
Candida albicans [6] = assay: Antifungal activity against Candida albicans ATCC90028 after 24 hrs by two fold serial dilution method; assay type: functional; conditions: ATCC90028, 24 h; method in brief: as §1
Candida albicans [7] = assay: Antifungal activity against Candida albicans ATCC24433 after 24 hrs by two fold serial dilution method; assay type: functional; conditions: ATCC24433, 24 h; method in brief: as §1
Candida albicans [8] = assay: Antifungal activity against Candida albicans ATCC11651 after 24 hrs by two fold serial dilution method; assay type: functional; conditions: ATCC11651, 24 h; method in brief: as §1
Fusarium solani [9] = assay: Antifungal activity against Fusarium solani 52628 after 48 hrs by two fold serial dilution method; assay type: functional; conditions: Fusarium solani, 52628, 48 h
Method in brief: (§3)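 Moulds grown on potato dextrose agar, 30 °C, 4 days; inoculum adjusted to about 5×10^3 CFU/mL. Two-fold serial dilutions in RPMI-1640 broth, 100 to 0.78 μg/mL final, mixed with equal volume of cell suspension; incubated 30 °C, 48 h. MIC = lowest concentration inhibiting growth, judged visually and by OD530.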

Fusarium solani [10] = assay: Antifungal activity against Fusarium solani 62877 after 48 hrs by two fold serial dilution method; assay type: functional; conditions: Fusarium solani, 62877, 48 h; method in brief: as §3
Fusarium solani [11] = assay: Antifungal activity against Fusarium solani MYA3636 after 48 hrs by two fold serial dilution method; assay type: functional; conditions: MYA3636, 48 h; method in brief: as §3
Fusarium solani [12] = assay: Antifungal activity against Fusarium solani 46492 after 48 hrs by two fold serial dilution method; assay type: functional; conditions: Fusarium solani, 46492, 48 h; method in brief: as §3
Aspergillus brasiliensis = assay: Antifungal activity against Aspergillus brasiliensis TCC16404 after 48 hrs by two fold serial dilution method; assay type: functional; conditions: TCC16404, 48 h; method in brief: as §3
Aspergillus flavus [13] = assay: Antifungal activity against Aspergillus flavus TCC 204304 after 48 hrs by two fold serial dilution method; assay type: functional; conditions: TCC 204304, 48 h; method in brief: as §3
Aspergillus flavus [14] = assay: Antifungal activity against Aspergillus flavus TCC MYA3631 after 48 hrs by two fold serial dilution method; assay type: functional; conditions: TCC MYA3631, 48 h; method in brief: as §3
Aspergillus fumigatus [15] = assay: Antifungal activity against Aspergillus fumigatus TCC MYA3626 after 48 hrs by two fold serial dilution method; assay type: functional; conditions: TCC MYA3626, 48 h; method in brief: as §3
Aspergillus fumigatus [16] = assay: Antifungal activity against Aspergillus fumigatus TCC 90906 after 48 hrs by two fold serial dilution method; assay type: functional; conditions: TCC 90906, 48 h; method in brief: as §3
Candida albicans [17] = assay: Synergistic antifungal activity against drug resistant Candida albicans DF2672R after 24 hrs in presence of itraconazole by checkerboard assay; assay type: functional
Method in brief: (§4)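 Checkerboard combination of each compound with a second antifungal, following a previously reported procedure. FIC = MIC of A in combination/MIC of A alone + MIC of B in combination/MIC of B alone.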

Candida albicans [18] = assay: Synergistic antifungal activity against drug resistant Candida albicans DF2672R after 24 hrs in presence of miconazole by checkerboard assay; assay type: functional; method in brief: as §4
Candida albicans [19] = assay: Synergistic antifungal activity against drug resistant Candida albicans DF2672R after 24 hrs in presence of terbinafine by checkerboard assay; assay type: functional; method in brief: as §4
Candida albicans [20] = assay: Synergistic antifungal activity against drug resistant Candida albicans DF2672R after 24 hrs in presence of posaconazole by checkerboard assay; assay type: functional; method in brief: as §4
Candida albicans [21] = assay: Synergistic antifungal activity against drug resistant Candida albicans DF2672R after 24 hrs in presence of natamycin by checkerboard assay; assay type: functional; method in brief: as §4
Candida albicans [22] = assay: Synergistic antifungal activity against drug resistant Candida albicans DF2672R after 24 hrs in presence of amphotericin B by checkerboard assay; assay type: functional; method in brief: as §4
Candida albicans [23] = assay: Fungicidal activity against drug resistant Candida albicans DF2672R after 0.5 to 24 hrs by time kill assay; assay type: functional
Method in brief: (§5)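 Cells at 10^5–10^6 CFU/mL exposed to 1×, 2×, 4× or 8× MIC at 35 °C. Samples taken at 0.5, 1, 2, 4, 8 and 24 h, serially diluted in PBS and plated on SDA. CFU counted after 24 h at 35 °C; biological replicates.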

Candida albicans [24] = assay: Fungicidal activity against drug resistant Candida albicans DF2672R at 8 times MIC after 4 hrs by time kill assay relative to control; assay type: functional; method in brief: as §5
Candida albicans [25] = assay: Ratio of MIC against drug resistant Candida albicans DF2672R measured after 30 passages to MIC against drug resistant Candida albicans DF2672R measured before 30 passages by two fold serial dilution method; assay type: functional
Method in brief: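 Serial passage: cells from duplicate tubes at 0.5× MIC adjusted to ~5×10^3 CFU/mL and used as the inoculum for the next broth microdilution MIC, 24 h at 35 °C. Repeated for 27–30 passages, with biological replicates.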

Fusarium oxysporum [26] = assay: Antifungal activity against Fusarium oxysporum MYA3461 after 48 hrs by two fold serial dilution method; assay type: functional; conditions: MYA3461, 48 h; method in brief: as §3
Fusarium oxysporum [27] = assay: Antifungal activity against Fusarium oxysporum 64530 after 48 hrs by two fold serial dilution method; assay type: functional; conditions: Fusarium oxysporum, 64530, 48 h; method in brief: as §3
[28] = Cytotoxicity against human corneal fibroblasts assessed as cell viability up to 100 uM after 4 hrs by LDH assay relative to control; assay type: cell-based, Corneal fibroblast; conditions: read-out: Activity
Method in brief: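 LDH release assay on human corneal fibroblasts seeded at 10000 cells per well, exposed to a range of compound concentrations up to 100 μM. 1% Triton X-100 served as positive control and 0.5% DMSO as negative control; biological replicates.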

Candida albicans [29] = assay: Induction of membrane permiablization in drug resistant Candida albicans DF2672R at 4 times MIC after 1 to 2 hrs by SYTOX green dye based spectrofluorometric assay; assay type: functional
Method in brief: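 Overnight cultures washed and resuspended in PBS at OD600 0.2, then loaded with 0.3 μM SYTOX Green in the dark. After the signal stabilised, compound in PBS/DMF was added (final DMF 0.5%; 0.5% DMF as control). Fluorescence (ex 504/em 523 nm) followed continuously for 1–2 h; biological replicates.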

Lipid bilayer [30] = assay: Induction of membrane permiablization in calcein loaded DOPC/DOPE/PI large unilamellar vesicles assessed as calcein leakage at 1:4 compound to lipid ratio after 1 to 2 hrs by fluorescence assay relative to control
Method in brief: (§6)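 LUVs (DOPC/DOPE/PI 2:1:1 with 15 wt % ergosterol, about 100 nm) made by film hydration and extrusion, loaded with 80 mM calcein in HEPES buffer pH 7.4. Free dye removed by G-50 column. Compound added in 0.5% DMF at 50 μM final phospholipid. Emission read at 520 nm (excitation 490 nm); leakage normalized to 1% Triton X-100.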

Lipid bilayer [31] = assay: Induction of membrane permiablization in calcein loaded DOPC/DOPE/PI large unilamellar vesicles assessed as calcein leakage at 1:8 compound to lipid ratio after 1 to 2 hrs by […] fluorescence assay relative to control; method in brief: as §6
Staphylococcus aureus [32] = assay: Antibacterial activity against methicillin resistant Staphylococcus aureus DM21455 by two fold serial dilution method; assay type: functional
Method in brief: (§7)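 Broth microdilution per CLSI guidelines with minor modifications, run in Mueller−Hinton broth; MIC is the lowest concentration giving no visible growth.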

Staphylococcus aureus [33] = assay: Antibacterial activity against methicillin resistant Staphylococcus aureus DM9808R by two fold serial dilution method; assay type: functional; method in brief: as §7

CCCCN(CCCC)CC(O)COc1cc2oc3cc(OCC(O)CN(CCCC)CCCC)c(OC)c(CC=C(C)C)c3c(=O)c2c(O)c1CC=C(C)C (configuration not stated)
MIC (Candida albicans [1]): 3.13 mg/L (≈ 4.01 µM)
MIC (Candida albicans [2]): 3.13 mg/L (≈ 4.01 µM)
Selectivity Index [3]: > 128
MIC (Staphylococcus aureus [4]): > 50 mg/L
MIC (Bacillus cereus): > 50 mg/L
MIC (Klebsiella pneumoniae): > 50 mg/L
MIC (Pseudomonas aeruginosa): > 50 mg/L
MIC (Candida albicans [5]): 3.13 mg/L (≈ 4.01 µM)
MIC (Candida albicans [6]): 3.13 mg/L (≈ 4.01 µM)
MIC (Candida albicans [7]): 3.13 mg/L (≈ 4.01 µM)
MIC (Candida albicans [8]): 3.13 mg/L (≈ 4.01 µM)
MIC (Fusarium solani [9]): 6.25 mg/L (≈ 8 µM)
MIC (Fusarium solani [10]): 6.25 mg/L (≈ 8 µM)
MIC (Fusarium solani [11]): 3.13 mg/L (≈ 4.01 µM)
MIC (Fusarium solani [12]): 6.25 mg/L (≈ 8 µM)
MIC (Aspergillus brasiliensis): 3.13 mg/L (≈ 4.01 µM)
MIC (Aspergillus flavus [13]): 12.5 mg/L (≈ 16 µM)
MIC (Aspergillus flavus [14]): 12.5 mg/L (≈ 16 µM)
MIC (Aspergillus fumigatus [15]): 6.25 mg/L (≈ 8 µM)
MIC (Aspergillus fumigatus [16]): 12.5 mg/L (≈ 16 µM)
fractional inhibitory concentration index (FICI) (Candida albicans [17]): 0.63
fractional inhibitory concentration index (FICI) (Candida albicans [18]): 0.81
fractional inhibitory concentration index (FICI) (Candida albicans [19]): 0.29
fractional inhibitory concentration index (FICI) (Candida albicans [20]): 0.91
fractional inhibitory concentration index (FICI) (Candida albicans [21]): 0.91
fractional inhibitory concentration index (FICI) (Candida albicans [22]): 0.64
Activity (Candida albicans [23]): Dose-dependent effect
Activity (Candida albicans [24]): 99.9%
Ratio (Candida albicans [25]): 2
MIC (Fusarium oxysporum [26]): 3.13 mg/L (≈ 4.01 µM)
MIC (Fusarium oxysporum [27]): 6.25 mg/L (≈ 8 µM)
viability at 4 h [28]: > 99%
Activity (Candida albicans [29]): Active
Activity (Lipid bilayer [30]): 55.4%
Activity (Lipid bilayer [31]): 25.8%
MIC (Staphylococcus aureus [32]): > 50 mg/L
MIC (Staphylococcus aureus [33]): > 50 mg/L
